Reference: ChEMBL document CHEMBL4138284, “Biomimetic Stereoselective Sulfa-Michael Addition Leads to Platensimycin and Platencin Sulfur Analogues against Methicillin-Resistant Staphylococcus aureus” (J Nat Prod, 2018)
In brackets after ≈: the same amount, converted by molar mass.

Test system: Staphylococcus aureus
Experiment: Antibacterial activity against methicillin-resistant Staphylococcus aureus isolate 7 incubated overnight by agar dilution method
Format: functional
Method in brief: (§1)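 MIC by agar dilution. Strains were grown overnight in LB broth and diluted, then about 10^4 CFU (2 μL spots) were spotted onto LB agar plates containing test compound at 0.5 to 8 μg mL−1 agar. Plates were incubated overnight at 37 °C and inspected for growth. Clinical MSSA and MRSA isolates came from local hospitals.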

Row | Compound | MIC
1 | C[C@]12C[C@]34C[C@@H]1C[C@H](O2)[C@H]3[C@](C)(CCC(=O)Nc1c(O)ccc(C(=O)O)c1O)C(=O)C[C@@H]4SC(=O)c1cccc(F)c1 | 2 µg/mL (≈ 3.35 µM)
2 | C=C1C[C@@]23CCC1C[C@@H]2[C@](C)(CCC(=O)Nc1c(O)ccc(C(=O)O)c1O)C(=O)C[C@@H]3SC(=O)c1ccccc1 (single isomer, unassigned) | 4 µg/mL (≈ 7.1 µM)
3 | C=C1C[C@@]23CCC1C[C@@H]2[C@](C)(CCC(=O)Nc1c(O)ccc(C(=O)O)c1O)C(=O)C[C@@H]3SC(=O)Cc1ccc(F)cc1 (single isomer, unassigned) | 4 µg/mL (≈ 6.71 µM)

Test system: Staphylococcus aureus
Experiment: Antibacterial activity against methicillin-resistant Staphylococcus aureus isolate 5 incubated overnight by agar dilution method
Format: functional
Method in brief: as §1

Row | Compound | MIC
4 | C[C@]12C[C@]34C[C@@H]1C[C@H](O2)[C@H]3[C@](C)(CCC(=O)Nc1c(O)ccc(C(=O)O)c1O)C(=O)C[C@@H]4SC(=O)c1cccc(F)c1 | 1 µg/mL (≈ 1.67 µM)
5 | C=C1C[C@@]23CCC1C[C@@H]2[C@](C)(CCC(=O)Nc1c(O)ccc(C(=O)O)c1O)C(=O)C[C@@H]3SC(=O)c1ccccc1 (single isomer, unassigned) | 2 µg/mL (≈ 3.55 µM)
6 | C=C1C[C@@]23CCC1C[C@@H]2[C@](C)(CCC(=O)Nc1c(O)ccc(C(=O)O)c1O)C(=O)C[C@@H]3SC(=O)Cc1ccc(F)cc1 (single isomer, unassigned) | 2 µg/mL (≈ 3.36 µM)

Test system: Staphylococcus aureus
Experiment: Antibacterial activity against methicillin-sensitive Staphylococcus aureus isolate 4 incubated overnight by agar dilution method
Format: functional
Method in brief: as §1

Row | Compound | MIC
7 | C[C@]12C[C@]34C[C@@H]1C[C@H](O2)[C@H]3[C@](C)(CCC(=O)Nc1c(O)ccc(C(=O)O)c1O)C(=O)C[C@@H]4SC(=O)c1cccc(F)c1 | 1 µg/mL (≈ 1.67 µM)
8 | C=C1C[C@@]23CCC1C[C@@H]2[C@](C)(CCC(=O)Nc1c(O)ccc(C(=O)O)c1O)C(=O)C[C@@H]3SC(=O)c1ccccc1 (single isomer, unassigned) | 1 µg/mL (≈ 1.77 µM)
9 | C=C1C[C@@]23CCC1C[C@@H]2[C@](C)(CCC(=O)Nc1c(O)ccc(C(=O)O)c1O)C(=O)C[C@@H]3SC(=O)Cc1ccc(F)cc1 (single isomer, unassigned) | 0.5 µg/mL (≈ 0.839 µM)

Test system: Staphylococcus aureus
Experiment: Antibacterial activity against methicillin-resistant Staphylococcus aureus isolate 8 incubated overnight by agar dilution method
Format: functional
Method in brief: as §1

Row | Compound | MIC
10 | C[C@]12C[C@]34C[C@@H]1C[C@H](O2)[C@H]3[C@](C)(CCC(=O)Nc1c(O)ccc(C(=O)O)c1O)C(=O)C[C@@H]4SC(=O)c1cccc(F)c1 | 1 µg/mL (≈ 1.67 µM)
11 | C=C1C[C@@]23CCC1C[C@@H]2[C@](C)(CCC(=O)Nc1c(O)ccc(C(=O)O)c1O)C(=O)C[C@@H]3SC(=O)c1ccccc1 (single isomer, unassigned) | 2 µg/mL (≈ 3.55 µM)
12 | C=C1C[C@@]23CCC1C[C@@H]2[C@](C)(CCC(=O)Nc1c(O)ccc(C(=O)O)c1O)C(=O)C[C@@H]3SC(=O)Cc1ccc(F)cc1 (single isomer, unassigned) | 1 µg/mL (≈ 1.68 µM)

Test system: Staphylococcus aureus
Experiment: Antibacterial activity against methicillin-sensitive Staphylococcus aureus isolate 2 incubated overnight by agar dilution method
Format: functional
Method in brief: as §1

Row | Compound | MIC
13 | C[C@]12C[C@]34C[C@@H]1C[C@H](O2)[C@H]3[C@](C)(CCC(=O)Nc1c(O)ccc(C(=O)O)c1O)C(=O)C[C@@H]4SC(=O)c1cccc(F)c1 | 1 µg/mL (≈ 1.67 µM)
14 | C=C1C[C@@]23CCC1C[C@@H]2[C@](C)(CCC(=O)Nc1c(O)ccc(C(=O)O)c1O)C(=O)C[C@@H]3SC(=O)c1ccccc1 (single isomer, unassigned) | 1 µg/mL (≈ 1.77 µM)
15 | C=C1C[C@@]23CCC1C[C@@H]2[C@](C)(CCC(=O)Nc1c(O)ccc(C(=O)O)c1O)C(=O)C[C@@H]3SC(=O)Cc1ccc(F)cc1 (single isomer, unassigned) | 1 µg/mL (≈ 1.68 µM)

Test system: Staphylococcus aureus
Experiment: Antibacterial activity against methicillin-resistant Staphylococcus aureus isolate 9 incubated overnight by agar dilution method
Format: functional
Method in brief: as §1

Row | Compound | MIC
16 | C[C@]12C[C@]34C[C@@H]1C[C@H](O2)[C@H]3[C@](C)(CCC(=O)Nc1c(O)ccc(C(=O)O)c1O)C(=O)C[C@@H]4SC(=O)c1cccc(F)c1 | 1 µg/mL (≈ 1.67 µM)
17 | C=C1C[C@@]23CCC1C[C@@H]2[C@](C)(CCC(=O)Nc1c(O)ccc(C(=O)O)c1O)C(=O)C[C@@H]3SC(=O)c1ccccc1 (single isomer, unassigned) | 2 µg/mL (≈ 3.55 µM)
18 | C=C1C[C@@]23CCC1C[C@@H]2[C@](C)(CCC(=O)Nc1c(O)ccc(C(=O)O)c1O)C(=O)C[C@@H]3SC(=O)Cc1ccc(F)cc1 (single isomer, unassigned) | 1 µg/mL (≈ 1.68 µM)

Test system: Staphylococcus aureus
Experiment: Antibacterial activity against methicillin-resistant Staphylococcus aureus isolate 10 incubated overnight by agar dilution method
Format: functional
Method in brief: as §1

Row | Compound | MIC
19 | C[C@]12C[C@]34C[C@@H]1C[C@H](O2)[C@H]3[C@](C)(CCC(=O)Nc1c(O)ccc(C(=O)O)c1O)C(=O)C[C@@H]4SC(=O)c1cccc(F)c1 | 1 µg/mL (≈ 1.67 µM)
20 | C=C1C[C@@]23CCC1C[C@@H]2[C@](C)(CCC(=O)Nc1c(O)ccc(C(=O)O)c1O)C(=O)C[C@@H]3SC(=O)c1ccccc1 (single isomer, unassigned) | 1 µg/mL (≈ 1.77 µM)
21 | C=C1C[C@@]23CCC1C[C@@H]2[C@](C)(CCC(=O)Nc1c(O)ccc(C(=O)O)c1O)C(=O)C[C@@H]3SC(=O)Cc1ccc(F)cc1 (single isomer, unassigned) | 1 µg/mL (≈ 1.68 µM)

Test system: Staphylococcus aureus
Experiment: Antibacterial activity against methicillin-sensitive Staphylococcus aureus isolate 1 incubated overnight by agar dilution method
Format: functional
Method in brief: as §1

Row | Compound | MIC
22 | C[C@]12C[C@]34C[C@@H]1C[C@H](O2)[C@H]3[C@](C)(CCC(=O)Nc1c(O)ccc(C(=O)O)c1O)C(=O)C[C@@H]4SC(=O)c1cccc(F)c1 | 1 µg/mL (≈ 1.67 µM)
23 | C=C1C[C@@]23CCC1C[C@@H]2[C@](C)(CCC(=O)Nc1c(O)ccc(C(=O)O)c1O)C(=O)C[C@@H]3SC(=O)c1ccccc1 (single isomer, unassigned) | 1 µg/mL (≈ 1.77 µM)
24 | C=C1C[C@@]23CCC1C[C@@H]2[C@](C)(CCC(=O)Nc1c(O)ccc(C(=O)O)c1O)C(=O)C[C@@H]3SC(=O)Cc1ccc(F)cc1 (single isomer, unassigned) | 1 µg/mL (≈ 1.68 µM)

Test system: Staphylococcus aureus
Experiment: Antibacterial activity against Staphylococcus aureus ATCC 29213 incubated overnight by agar dilution method
Format: functional
Method in brief: as §1

Row | Compound | MIC
25 | C[C@]12C[C@]34C[C@@H]1C[C@H](O2)[C@H]3[C@](C)(CCC(=O)Nc1c(O)ccc(C(=O)O)c1O)C(=O)C[C@@H]4SC(=O)c1cccc(F)c1 | 2 µg/mL (≈ 3.35 µM)
26 | C=C1C[C@@]23CCC1C[C@@H]2[C@](C)(CCC(=O)Nc1c(O)ccc(C(=O)O)c1O)C(=O)C[C@@H]3SC(=O)c1ccccc1 (single isomer, unassigned) | 4 µg/mL (≈ 7.1 µM)
27 | C=C1C[C@@]23CCC1C[C@@H]2[C@](C)(CCC(=O)Nc1c(O)ccc(C(=O)O)c1O)C(=O)C[C@@H]3SC(=O)Cc1ccc(F)cc1 (single isomer, unassigned) | 4 µg/mL (≈ 6.71 µM)

Test system: Staphylococcus aureus
Experiment: Antibacterial activity against methicillin-sensitive Staphylococcus aureus isolate 3 incubated overnight by agar dilution method
Format: functional
Method in brief: as §1

Row | Compound | MIC
28 | C[C@]12C[C@]34C[C@@H]1C[C@H](O2)[C@H]3[C@](C)(CCC(=O)Nc1c(O)ccc(C(=O)O)c1O)C(=O)C[C@@H]4SC(=O)c1cccc(F)c1 | 1 µg/mL (≈ 1.67 µM)
29 | C=C1C[C@@]23CCC1C[C@@H]2[C@](C)(CCC(=O)Nc1c(O)ccc(C(=O)O)c1O)C(=O)C[C@@H]3SC(=O)c1ccccc1 (single isomer, unassigned) | 1 µg/mL (≈ 1.77 µM)
30 | C=C1C[C@@]23CCC1C[C@@H]2[C@](C)(CCC(=O)Nc1c(O)ccc(C(=O)O)c1O)C(=O)C[C@@H]3SC(=O)Cc1ccc(F)cc1 (single isomer, unassigned) | 1 µg/mL (≈ 1.68 µM)

Test system: Staphylococcus aureus
Experiment: Antibacterial activity against methicillin-resistant Staphylococcus aureus isolate 6 incubated overnight by agar dilution method
Format: functional
Method in brief: as §1

Row | Compound | MIC
31 | C[C@]12C[C@]34C[C@@H]1C[C@H](O2)[C@H]3[C@](C)(CCC(=O)Nc1c(O)ccc(C(=O)O)c1O)C(=O)C[C@@H]4SC(=O)c1cccc(F)c1 | 1 µg/mL (≈ 1.67 µM)
32 | C=C1C[C@@]23CCC1C[C@@H]2[C@](C)(CCC(=O)Nc1c(O)ccc(C(=O)O)c1O)C(=O)C[C@@H]3SC(=O)c1ccccc1 (single isomer, unassigned) | 2 µg/mL (≈ 3.55 µM)
33 | C=C1C[C@@]23CCC1C[C@@H]2[C@](C)(CCC(=O)Nc1c(O)ccc(C(=O)O)c1O)C(=O)C[C@@H]3SC(=O)Cc1ccc(F)cc1 (single isomer, unassigned) | 2 µg/mL (≈ 3.36 µM)

Test system: Staphylococcus aureus
Experiment: Antibacterial activity against methicillin-resistant Staphylococcus aureus isolate 11 incubated overnight by agar dilution method
Format: functional
Method in brief: as §1

Row | Compound | MIC
34 | C[C@]12C[C@]34C[C@@H]1C[C@H](O2)[C@H]3[C@](C)(CCC(=O)Nc1c(O)ccc(C(=O)O)c1O)C(=O)C[C@@H]4SC(=O)c1cccc(F)c1 | 2 µg/mL (≈ 3.35 µM)
35 | C=C1C[C@@]23CCC1C[C@@H]2[C@](C)(CCC(=O)Nc1c(O)ccc(C(=O)O)c1O)C(=O)C[C@@H]3SC(=O)c1ccccc1 (single isomer, unassigned) | 2 µg/mL (≈ 3.55 µM)
36 | C=C1C[C@@]23CCC1C[C@@H]2[C@](C)(CCC(=O)Nc1c(O)ccc(C(=O)O)c1O)C(=O)C[C@@H]3SC(=O)Cc1ccc(F)cc1 (single isomer, unassigned) | 4 µg/mL (≈ 6.71 µM)
